VIM-2 inh = VIM-2 metallo-beta-lactamase inhibitors, primary screen, biochemical, epi-absorbance readout, Pseudomonas aeruginosa enzyme | purified VIM-2, nitrocefin hydrolysis, epi-absorbance fluorescence | inhibition, % at 5.6 µM | 0.89% of 290,000 active;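 active means inhibition above the mean of all tested compounds plus 3 SD, cutoff set per screening run, cut at about 7.5% in these data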;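 further: red hydrolysis product quenches plate fluorescence so inhibitors raise well fluorescence; 0% = enzyme with DMSO and 100% = DMSO without enzyme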
PAFAH1B3 FP inh = PAFAH1B3 enzyme inhibitors, primary screen, biochemical, fluorescence polarization, human; Platelet-activating factor acetylhydrolase IB subunit alpha1 (Homo sapiens), Q15102; recombinant PAFAH1B3, FP-rhodamine probe; inhibition, % at 3.39 µM; 0.28% of 340,000 active;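 active means inhibition above the screen-wide average of all tested compounds plus 3 SD, cut at about 25% in these data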;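 further: 0% = enzyme with DMSO only and 100% = wells lacking PAFAH1B3 protein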
Target sequence (Q15102 whole entry, looked up): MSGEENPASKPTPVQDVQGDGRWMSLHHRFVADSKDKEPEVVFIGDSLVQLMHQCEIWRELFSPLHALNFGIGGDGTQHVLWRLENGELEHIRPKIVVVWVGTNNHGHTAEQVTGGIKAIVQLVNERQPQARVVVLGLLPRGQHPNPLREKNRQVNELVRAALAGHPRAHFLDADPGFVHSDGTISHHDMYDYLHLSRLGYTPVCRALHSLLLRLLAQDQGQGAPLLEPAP
IMP-1 inhibitor = IMP-1 metallo-beta-lactamase inhibitors, primary screen, biochemical, epi-absorbance readout, Pseudomonas aeruginosa enzyme; metallo-beta-lactamase IMP-1 (Pseudomonas aeruginosa); purified IMP-1, nitrocefin hydrolysis, epi-absorbance fluorescence; inhibition, % at 5.6 µM; 0.45% of 290,000 active;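 active means inhibition above the mean plus 3 SD of all compounds in the same screening run, cut at about 4.5% in these data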;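 further: 0% = IMP-1 with DMSO and 100% = DMSO wells lacking enzyme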
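Assay system: purified IMP-1; Quantity: IMP-1 0.2 nM before substrate addition; Medium: HEPES buffer pH 7.1 with ZnSO4 and Brij 35; Incubation: 15 min enzyme–compound preincubation, then 25 min nitrocefin reaction, 25 °C; Signal: fluorescence quenching readout, ex 480/em 530 nm; Controls: DMSO with and without IMP-1; Repeats: singlicate testing.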
PAFAH2 FP inh = PAFAH2 enzyme inhibitors, primary screen, biochemical, fluorescence polarization, human | Platelet-activating factor acetylhydrolase 2, cytoplasmic (Homo sapiens), Q99487 | recombinant PAFAH2, FP-rhodamine activity probe | inhibition, % at 3.39 µM | 0.99% of 340,000 active | AID 492956, 2010;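 active means inhibition above the mean over all tested compounds plus 3 SD, cut at about 30% in these data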;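 further: inhibitors block probe labeling of enzyme so polarization drops; 0% = enzyme with DMSO and 100% = wells lacking PAFAH2 protein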
pPAFAH FP inh = pPAFAH enzyme inhibitors, primary screen, biochemical, fluorescence polarization, human; AID 463082, 2010; recombinant pPAFAH, FP-rhodamine probe fluorescence polarization; Platelet-activating factor acetylhydrolase (Homo sapiens), Q13093; 1.5% of 330,000 active; inhibition, % at 3.39 µM;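 active means inhibition above the mean inhibition across the screen plus 3 SD, cut at about 25% in these data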;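 further: inhibitors block binding of the rhodamine activity-based probe so polarization drops; 0% = enzyme with DMSO and 100% = wells lacking pPAFAH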
PAFAH1B2 FP inh = PAFAH1B2 enzyme inhibitors, primary screen, biochemical, fluorescence polarization, human; 1.2% of 340,000 active; recombinant PAFAH1B2, FP-rhodamine activity probe; inhibition, % at 3.39 µM; Platelet-activating factor acetylhydrolase IB subunit alpha2 (Homo sapiens), P68402;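 active means inhibition above the mean of all tested compounds plus 3 SD, cut at about 24% in these data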;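 further: 0% = enzyme with DMSO and 100% = wells lacking PAFAH1B2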
Target sequence (P68402 whole entry, looked up): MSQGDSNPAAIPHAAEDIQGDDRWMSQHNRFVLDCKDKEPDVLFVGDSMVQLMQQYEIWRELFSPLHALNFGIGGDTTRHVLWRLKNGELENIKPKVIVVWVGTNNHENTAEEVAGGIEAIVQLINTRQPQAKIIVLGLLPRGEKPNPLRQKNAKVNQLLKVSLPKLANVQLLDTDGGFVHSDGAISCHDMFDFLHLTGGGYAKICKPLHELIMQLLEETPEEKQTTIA
An asterisk follows results filed as active; x = no result given. This is a sample that favours compounds with a hit; in the whole collection about 3.6% have one here.

SMILES	VIM-2 inh	PAFAH1B3 FP inh	IMP-1 inhibitor	PAFAH2 FP inh	pPAFAH FP inh	PAFAH1B2 FP inh
CCOCCCN(C(=O)Cn1nnc(-c2ccc(C)o2)n1)C(C(=O)NC1CCCC1)c1ccc(C)o1 (configuration not stated)	-4	0	-3	-10	x	-5
CCCCn1c(N)c(N(CC(C)C)C(=O)CSc2nnc(-c3ccc(Cl)cc3)o2)c(=O)[nH]c1=O	x	0	x	2	1	0
CC(=O)Nc1ccc(NC(=O)C(C)OC(=O)C2(c3ccc(F)cc3)CCCC2)cc1 (configuration not stated)	-2	19	-3	-2	6	41*
COc1ccc(C(CNC(=O)c2cccc(NS(=O)(=O)c3ccc(C)c(F)c3)c2)N2CCOCC2)cc1 (configuration not stated)	x	6	x	3	9	0
CCOC(=O)c1sc(/N=C/N(C)C)c(C(=O)OCC)c1C	-1	11	-4	-5	0	2
O=C(NCc1cccnc1)/C(=C/c1ccc(-c2cccc(Cl)c2)o1)S(=O)(=O)c1ccccc1	-3	-3	-2	10	16	0
Cc1ccc(OCC(=O)N(C)C2CCCCC2)c([N+](=O)[O-])n1	x	12	x	0	-2	9
CCc1cc2c(COC(=O)c3cccc(NS(C)(=O)=O)c3)cc(=O)oc2cc1O	-2	-1	-4	-6	2	4
CC1CN(c2nn3c(=O)c4ccccc4nc3c3ccccc23)CC(C)O1 (configuration not stated)	5	13	-1	9	4	5
Cc1ccc(C(=O)O)cc1NC(=O)CSc1nnc(-c2ccccc2F)n1C1CCCCC1	x	9	x	6	3	26*
O=C(NCCSCc1ccc(Cl)cc1)c1cccs1	-2	12	-1	1	8	25*
CC(=O)c1cccc(NC(=O)COC(=O)CCNS(=O)(=O)c2ccccc2)c1	x	8	x	8	29*	5
Cn1cc(-c2nnc(-c3ccccc3)o2)c2ccccc21	0	4	4.9*	-3	8	-2
Cc1cc(C)c(NC(=S)N2CCN(c3ccc([N+](=O)[O-])cn3)CC2)cc1C	-2	7	-1	1	-2	4
CN1CCc2c(OCc3ccc(F)cc3)cccc2C1=O	1	6	23*	-2	0	1
COC(=O)CSc1nnc(-c2ccco2)n1-c1ccc(C)cc1	0	5	6.0*	4	0	2
CN1CCN(S(=O)(=O)c2ccc(Sc3nnc(-c4cccs4)n3-c3ccccc3)nc2)CC1	-1	0	-2	-1	4	33*
CC(C)=CCC/C(C)=C/CNC(=O)CC1C[C@H](C(=O)N2CCCCC2)[C@@]2(C)c3[nH]c4ccccc4c3CCN2C1=O (some centres not stated)	x	1	x	2	3	-1
CCc1ccc(NC(=O)CSc2nc(=O)n(CCN(C)C)c3c2CCCC3)cc1	x	9	x	-3	0	1
O=S(=O)(c1ccccc1)N1CCN=C1SCc1cccc(Cl)c1	-3	-2	-3	13	3	-2
COc1ccc(NC2CCCN(C(=O)c3ccccc3N3CCOCC3)C2)cc1OC (configuration not stated)	-2	6	-4	-1	3	5
CCN(CC)c1ccc(/C=C/C(=O)C2C(=O)C=C(C)OC2=O)cc1 (configuration not stated)	7	-54	7.4*	-66	17	-35
O=C(c1ccco1)N1CCN(C(=S)Nc2ccc(Br)cc2Cl)CC1	-1	-7	-2	-1	x	-1
COC(=O)c1ccccc1S(=O)(=O)NNC(=O)C12CC3CC(CC(C3)C1)C2	x	11	x	80*	6	24*
Cc1ccc(C)c(C(=O)N(Cc2nc(-c3ccc(Cl)cc3)no2)C(C)C)c1	-2	1	-5	4	27*	-1
SMILES	VIM-2 inh	PAFAH1B3 FP inh	IMP-1 inhibitor	PAFAH2 FP inh	pPAFAH FP inh	PAFAH1B2 FP inh
Cc1cccc(OCC(=O)N/N=C/C=C/c2ccco2)c1	-3	-3	-3	5	30*	0
CCCCNC(=O)c1cccc(S(=O)(=O)N2CC3(C)CC2CC(C)(C)C3)c1 (configuration not stated)	x	1	x	8	2	36*
O=C(c1ccc2c(=O)n3c(nc2c1)CCCCC3)N1CCN(c2ccc([N+](=O)[O-])cc2)CC1	0	-1	-4	-1	5	2
COc1ccc2cc([C@H](C)C(=O)N(C)Cc3ccccc3N3CCCC3)ccc2c1	7.8*	0	0	3	-3	-2
O=[N+]([O-])c1ccc(OCCCCN2CCc3ccccc3C2)cc1	-1	12	-1	3	7	0
O=C(O)c1cc2cc(S(=O)(=O)O)ccc2cc1O	x	4	x	7	x	5
O=C(NCc1cccnc1)/C(=C\c1ccc(-c2cccc(Cl)c2)o1)S(=O)(=O)c1ccccc1	-3	-8	-2	4	26*	-5
CCOc1ccccc1-c1c2cc(O)c(=O)cc-2oc2cc(O)c(O)cc12	1	119*	6.8*	127*	x	112*
Cc1cccc(C)c1NC(=O)CNC(=O)CN1C(=O)NC2(CCc3ccccc32)C1=O (configuration not stated)	x	3	x	-7	-2	1
O=C(COC(=O)C12CC3CC(CC(Cl)(C3)C1)C2)Nc1ccc2[nH]c(=O)[nH]c2c1	x	5	x	7	6	28*
O=C(N[C@H]1C/C=C\C[C@H](CC(=O)N(CCO)Cc2ccccc2)C(=O)N[C@H](Cc2c[nH]c3ccccc23)COC1=O)OCC1c2ccccc2-c2ccccc21	x	13	x	10	33*	-1
Cc1ccc(C(=O)/C=C/c2ccc(-c3ccc(C)cc3)o2)cc1	-1	-6	-1	-1	26*	-3
Cc1ccc2c(c1)C=CC(C)N2C(=O)c1ccccc1 (configuration not stated)	0	3	-2	4	-2	32*
COc1ccc(NC(=O)C2CCC2)cc1S(=O)(=O)Nc1cc(C)ccc1Br	x	6	x	0	29*	5
C=CCCC(=O)Nc1nc(C)c(-c2csc(Nc3cc(Cl)ccc3OC)n2)s1	0	14	6.2*	13	16	3
CSc1nc(Cl)c(Cc2ccc(OC(C)C)cc2)c(N2CCOCC2)n1	-1	5	-2	0	-1	4
O=C(O)c1ccc(-c2nc(-c3ccccc3)c(-c3cccs3)[nH]2)cc1	1	8	0	8	13	6
O=C1C=C(NCCc2cc(Br)c(O)c(Br)c2)C(=O)c2ncccc21	x	68*	x	37*	x	28*
O=C(Cn1cnc2c(cnn2-c2ccc(Cl)cc2)c1=O)NC1CCCCC1	-2	3	5.4*	-4	2	-2
CCC(C)N(C(=O)CSc1nnc2ccccn12)C1CCS(=O)(=O)C1 (configuration not stated)	x	4	x	4	x	3
O=C(/C=C/c1ccc(F)cc1)NC(=S)NNC(=O)[C@H]1C[C@@H]1c1ccccc1	-2	4	-3	0	6	59*
COc1ccc(-c2cc(-c3ccco3)[nH]c(=O)c2C#N)cc1	2	5	1	19	30*	6
N=NC(=O)c1ccccc1Nc1c(O)[nH]c2ccccc12	x	5	x	-8	x	0

Source: PubChem
